According to ChEMBL document CHEMBL5058577, “EUbOPEN Chemogenomics Library 2 (Multiplex)” (2022):

System: U2OS
Experiment: Multiplex assay against U2OS
Format: toxicity, cell-based
Settings: human
How it was run: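 At seeding, live cells were stained with Hoechst33342, BioTracker Green Microtubule Cytoskeleton Dye, MitoTracker Red and Annexin V Alexa Fluor 680. After compound addition they were imaged on a CQ1 microscope at 37°C and 5% CO2, and CellPathfinder machine-learning gating sorted them into Hoechst high-intensity objects or normal cells, with normal cells further split into healthy, pyknosed or fragmented nuclei and pyknosed cells into mitotic or apoptotic. Tubulin, mitochondrial-mass and membrane-permeability phenotypes are given as per cents of cells with healthy nuclei.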

[1] = 12 h, 1 µM, compound concentration 1 uM, replicate 1
[2] = 12 h, 1 µM, compound concentration 1 uM, replicate 2
[3] = 12 h, 10 µM, compound concentration 10 uM, replicate 1
[4] = 12 h, 10 µM, compound concentration 10 uM, replicate 2
[5] = 24 h, 1 µM, compound concentration 1 uM, replicate 1
[6] = 24 h, 1 µM, compound concentration 1 uM, replicate 2
[7] = 24 h, 10 µM, compound concentration 10 uM, replicate 1
[8] = 24 h, 10 µM, compound concentration 10 uM, replicate 2
[9] = 48 h, 1 µM, compound concentration 1 uM, replicate 1
[10] = 48 h, 1 µM, compound concentration 1 uM, replicate 2
[11] = 48 h, 10 µM, compound concentration 10 uM, replicate 1
[12] = 48 h, 10 µM, compound concentration 10 uM, replicate 2

SMILES: CC1(COc2ccc3c(c2)ncn3-c2ccc3cccc(N4CCC(N)CC4)c3n2)COC1 [CRENOLANIB]
- Population Apoptotic (%) [1]: 58%
- Population Fragmented Nuclei (%) [1]: 36%
- Population Healthy Nuclei (%) [1]: 50%
- Population Hoechst High Intensity Objects (%) [1]: 9%
- Population Membrane Permeable-Phenotype (%) [1]: 87%
- Population Mitochondria Different-Phenotype (%) [1]: 51%
- Population Mitotic Cells (%) [1]: 41%
- Population Normal (%) [1]: 90%
- Population Pyknosed Nuclei (%) [1]: 13%
- Population Tubulin-Different-Phenotype (%) [1]: 92%
- Total Cell Count [1]: 143
- Population Apoptotic (%) [2]: 25%
- Population Fragmented Nuclei (%) [2]: 28%
- Population Healthy Nuclei (%) [2]: 60%
- Population Hoechst High Intensity Objects (%) [2]: 13%
- Population Membrane Permeable-Phenotype (%) [2]: 82%
- Population Mitochondria Different-Phenotype (%) [2]: 73%
- Population Mitotic Cells (%) [2]: 75%
- Population Normal (%) [2]: 86%
- Population Pyknosed Nuclei (%) [2]: 10%
- Population Tubulin-Different-Phenotype (%) [2]: 88%
- Total Cell Count [2]: 86
- Population Apoptotic (%) [3]: 81%
- Population Fragmented Nuclei (%) [3]: 43%
- Population Healthy Nuclei (%) [3]: 11%
- Population Hoechst High Intensity Objects (%) [3]: 21%
- Population Membrane Permeable-Phenotype (%) [3]: 76%
- Population Mitochondria Different-Phenotype (%) [3]: 80%
- Population Mitotic Cells (%) [3]: 18%
- Population Normal (%) [3]: 78%
- Population Pyknosed Nuclei (%) [3]: 44%
- Population Tubulin-Different-Phenotype (%) [3]: 88%
- Total Cell Count [3]: 274
- Population Apoptotic (%) [4]: 92%
- Population Fragmented Nuclei (%) [4]: 37%
- Population Healthy Nuclei (%) [4]: 21%
- Population Hoechst High Intensity Objects (%) [4]: 24%
- Population Membrane Permeable-Phenotype (%) [4]: 47%
- Population Mitochondria Different-Phenotype (%) [4]: 76%
- Population Mitotic Cells (%) [4]: 7%
- Population Normal (%) [4]: 75%
- Population Pyknosed Nuclei (%) [4]: 41%
- Population Tubulin-Different-Phenotype (%) [4]: 85%
- Population Apoptotic (%) [5]: 71%
- Population Fragmented Nuclei (%) [5]: 39%
- Population Healthy Nuclei (%) [5]: 45%
- Population Hoechst High Intensity Objects (%) [5]: 9%
- Population Membrane Permeable-Phenotype (%) [5]: 71%
- Population Mitochondria Different-Phenotype (%) [5]: 62%
- Population Mitotic Cells (%) [5]: 28%
- Population Normal (%) [5]: 90%
- Population Pyknosed Nuclei (%) [5]: 14%
- Population Tubulin-Different-Phenotype (%) [5]: 87%
- Total Cell Count [5]: 156
- Population Apoptotic (%) [6]: 54%
- Population Fragmented Nuclei (%) [6]: 25%
- Population Healthy Nuclei (%) [6]: 62%
- Population Hoechst High Intensity Objects (%) [6]: 10%
- Population Membrane Permeable-Phenotype (%) [6]: 67%
- Population Mitochondria Different-Phenotype (%) [6]: 67%
- Population Mitotic Cells (%) [6]: 45%
- Population Normal (%) [6]: 89%
- Population Pyknosed Nuclei (%) [6]: 12%
- Population Tubulin-Different-Phenotype (%) [6]: 72%
- Total Cell Count [6]: 98
- Population Apoptotic (%) [7]: 93%
- Population Fragmented Nuclei (%) [7]: 46%
- Population Healthy Nuclei (%) [7]: 8%
- Population Hoechst High Intensity Objects (%) [7]: 37%
- Population Membrane Permeable-Phenotype (%) [7]: 42%
- Population Mitochondria Different-Phenotype (%) [7]: 50%
- Population Mitotic Cells (%) [7]: 6%
- Population Normal (%) [7]: 62%
- Population Pyknosed Nuclei (%) [7]: 45%
- Population Tubulin-Different-Phenotype (%) [7]: 50%
- Total Cell Count [7]: 254
- Population Apoptotic (%) [8]: 100%
- Population Fragmented Nuclei (%) [8]: 53%
- Population Healthy Nuclei (%) [8]: 11%
- Population Hoechst High Intensity Objects (%) [8]: 36%
- Population Membrane Permeable-Phenotype (%) [8]: 44%
- Population Mitochondria Different-Phenotype (%) [8]: 77%
- Population Mitotic Cells (%) [8]: 0%
- Population Normal (%) [8]: 63%
- Population Pyknosed Nuclei (%) [8]: 34%
- Population Tubulin-Different-Phenotype (%) [8]: 77%
- Population Apoptotic (%) [9]: 88%
- Population Fragmented Nuclei (%) [9]: 41%
- Population Healthy Nuclei (%) [9]: 43%
- Population Hoechst High Intensity Objects (%) [9]: 8%
- Population Membrane Permeable-Phenotype (%) [9]: 35%
- Population Mitochondria Different-Phenotype (%) [9]: 40%
- Population Mitotic Cells (%) [9]: 12%
- Population Normal (%) [9]: 91%
- Population Pyknosed Nuclei (%) [9]: 14%
- Population Tubulin-Different-Phenotype (%) [9]: 44%
- Total Cell Count [9]: 186
- Population Apoptotic (%) [10]: 62%
- Population Fragmented Nuclei (%) [10]: 37%
- Population Healthy Nuclei (%) [10]: 48%
- Population Hoechst High Intensity Objects (%) [10]: 4%
- Population Membrane Permeable-Phenotype (%) [10]: 53%
- Population Mitochondria Different-Phenotype (%) [10]: 37%
- Population Mitotic Cells (%) [10]: 37%
- Population Normal (%) [10]: 95%
- Population Pyknosed Nuclei (%) [10]: 13%
- Population Tubulin-Different-Phenotype (%) [10]: 51%
- Population Apoptotic (%) [11]: 100%
- Population Fragmented Nuclei (%) [11]: 51%
- Population Healthy Nuclei (%) [11]: 11%
- Population Hoechst High Intensity Objects (%) [11]: 42%
- Population Membrane Permeable-Phenotype (%) [11]: 43%
- Population Mitochondria Different-Phenotype (%) [11]: 37%
- Population Mitotic Cells (%) [11]: 0%
- Population Normal (%) [11]: 58%
- Population Pyknosed Nuclei (%) [11]: 37%
- Population Tubulin-Different-Phenotype (%) [11]: 56%
- Total Cell Count [11]: 250
- Population Fragmented Nuclei (%) [12]: 57%
- Population Healthy Nuclei (%) [12]: 13%
- Population Hoechst High Intensity Objects (%) [12]: 29%
- Population Membrane Permeable-Phenotype (%) [12]: 50%
- Population Mitochondria Different-Phenotype (%) [12]: 35%
- Population Normal (%) [12]: 70%
- Population Pyknosed Nuclei (%) [12]: 28%
- Population Tubulin-Different-Phenotype (%) [12]: 28%
- Total Cell Count [12]: 144

SMILES: O=C(O)Cc1ccccc1Nc1c(Cl)cccc1Cl [DICLOFENAC]
- Population Apoptotic (%) [1]: 90%
- Population Fragmented Nuclei (%) [1]: 15%
- Population Healthy Nuclei (%) [1]: 78%
- Population Hoechst High Intensity Objects (%) [1]: 5%
- Population Membrane Permeable-Phenotype (%) [1]: 4%
- Population Mitochondria Different-Phenotype (%) [1]: 4%
- Population Mitotic Cells (%) [1]: 10%
- Population Normal (%) [1]: 94%
- Population Pyknosed Nuclei (%) [1]: 6%
- Population Tubulin-Different-Phenotype (%) [1]: 4%
- Total Cell Count [1]: 164
- Population Apoptotic (%) [2]: 84%
- Population Fragmented Nuclei (%) [2]: 13%
- Population Healthy Nuclei (%) [2]: 76%
- Population Hoechst High Intensity Objects (%) [2]: 0%
- Population Membrane Permeable-Phenotype (%) [2]: 5%
- Population Mitochondria Different-Phenotype (%) [2]: 2%
- Population Mitotic Cells (%) [2]: 15%
- Population Normal (%) [2]: 99%
- Population Pyknosed Nuclei (%) [2]: 10%
- Population Tubulin-Different-Phenotype (%) [2]: 2%
- Population Apoptotic (%) [3]: 75%
- Population Fragmented Nuclei (%) [3]: 20%
- Population Healthy Nuclei (%) [3]: 68%
- Population Hoechst High Intensity Objects (%) [3]: 2%
- Population Membrane Permeable-Phenotype (%) [3]: 8%
- Population Mitochondria Different-Phenotype (%) [3]: 4%
- Population Mitotic Cells (%) [3]: 25%
- Population Normal (%) [3]: 97%
- Population Pyknosed Nuclei (%) [3]: 11%
- Population Tubulin-Different-Phenotype (%) [3]: 4%
- Total Cell Count [3]: 258
- Population Apoptotic (%) [4]: 72%
- Population Fragmented Nuclei (%) [4]: 14%
- Population Healthy Nuclei (%) [4]: 76%
- Population Hoechst High Intensity Objects (%) [4]: 3%
- Population Mitochondria Different-Phenotype (%) [4]: 3%
- Population Mitotic Cells (%) [4]: 27%
- Population Normal (%) [4]: 96%
- Population Pyknosed Nuclei (%) [4]: 9%
- Population Tubulin-Different-Phenotype (%) [4]: 8%
- Population Apoptotic (%) [5]: 92%
- Population Fragmented Nuclei (%) [5]: 15%
- Population Healthy Nuclei (%) [5]: 76%
- Population Hoechst High Intensity Objects (%) [5]: 4%
- Population Membrane Permeable-Phenotype (%) [5]: 2%
- Population Mitochondria Different-Phenotype (%) [5]: 2%
- Population Mitotic Cells (%) [5]: 7%
- Population Normal (%) [5]: 95%
- Population Pyknosed Nuclei (%) [5]: 7%
- Population Tubulin-Different-Phenotype (%) [5]: 2%
- Total Cell Count [5]: 191
- Population Apoptotic (%) [6]: 87%
- Population Fragmented Nuclei (%) [6]: 19%
- Population Healthy Nuclei (%) [6]: 70%
- Population Hoechst High Intensity Objects (%) [6]: 3%
- Population Membrane Permeable-Phenotype (%) [6]: 5%
- Population Mitotic Cells (%) [6]: 12%
- Population Normal (%) [6]: 96%
- Population Pyknosed Nuclei (%) [6]: 10%
- Total Cell Count [6]: 165
- Population Apoptotic (%) [7]: 72%
- Population Fragmented Nuclei (%) [7]: 17%
- Population Healthy Nuclei (%) [7]: 72%
- Population Hoechst High Intensity Objects (%) [7]: 0%
- Population Membrane Permeable-Phenotype (%) [7]: 3%
- Population Mitochondria Different-Phenotype (%) [7]: 1%
- Population Mitotic Cells (%) [7]: 27%
- Population Normal (%) [7]: 99%
- Population Pyknosed Nuclei (%) [7]: 10%
- Population Tubulin-Different-Phenotype (%) [7]: 2%
- Total Cell Count [7]: 311
- Population Apoptotic (%) [8]: 81%
- Population Fragmented Nuclei (%) [8]: 15%
- Population Healthy Nuclei (%) [8]: 77%
- Population Hoechst High Intensity Objects (%) [8]: 1%
- Population Membrane Permeable-Phenotype (%) [8]: 5%
- Population Mitochondria Different-Phenotype (%) [8]: 2%
- Population Mitotic Cells (%) [8]: 18%
- Population Normal (%) [8]: 98%
- Population Pyknosed Nuclei (%) [8]: 7%
- Population Tubulin-Different-Phenotype (%) [8]: 4%
- Total Cell Count [8]: 153
- Population Apoptotic (%) [9]: 100%
- Population Fragmented Nuclei (%) [9]: 17%
- Population Healthy Nuclei (%) [9]: 71%
- Population Hoechst High Intensity Objects (%) [9]: 4%
- Population Membrane Permeable-Phenotype (%) [9]: 4%
- Population Mitochondria Different-Phenotype (%) [9]: 2%
- Population Mitotic Cells (%) [9]: 0%
- Population Normal (%) [9]: 95%
- Population Pyknosed Nuclei (%) [9]: 10%
- Population Tubulin-Different-Phenotype (%) [9]: 2%
- Total Cell Count [9]: 271
- Population Apoptotic (%) [10]: 83%
- Population Fragmented Nuclei (%) [10]: 15%
- Population Healthy Nuclei (%) [10]: 70%
- Population Hoechst High Intensity Objects (%) [10]: 3%
- Population Mitochondria Different-Phenotype (%) [10]: 4%
- Population Mitotic Cells (%) [10]: 16%
- Population Normal (%) [10]: 96%
- Population Pyknosed Nuclei (%) [10]: 14%
- Population Tubulin-Different-Phenotype (%) [10]: 4%
- Total Cell Count [10]: 216
- Population Apoptotic (%) [11]: 86%
- Population Fragmented Nuclei (%) [11]: 16%
- Population Healthy Nuclei (%) [11]: 73%
- Population Hoechst High Intensity Objects (%) [11]: 2%
- Population Membrane Permeable-Phenotype (%) [11]: 6%
- Population Mitochondria Different-Phenotype (%) [11]: 1%
- Population Mitotic Cells (%) [11]: 13%
- Population Normal (%) [11]: 97%
- Population Pyknosed Nuclei (%) [11]: 10%
- Population Tubulin-Different-Phenotype (%) [11]: 2%
- Total Cell Count [11]: 436
- Population Apoptotic (%) [12]: 100%
- Population Fragmented Nuclei (%) [12]: 12%
- Population Healthy Nuclei (%) [12]: 75%
- Population Hoechst High Intensity Objects (%) [12]: 1%
- Population Mitotic Cells (%) [12]: 0%
- Population Normal (%) [12]: 98%
- Population Pyknosed Nuclei (%) [12]: 11%
- Population Tubulin-Different-Phenotype (%) [12]: 6%
- Total Cell Count [12]: 220
